{
  "source": "ChEMBL document CHEMBL1124871",
  "about": "“Synthesis and antiviral activity of some acyclic and C-acyclic pyrrolo[2,3-d]pyrimidine nucleoside analogues” (J Med Chem, 1990)",
  "data": [
    {"test_system": "Human immunodeficiency virus", "experiment": "Inhibitory activity against HIV in Alex cells", "assay_type": "functional, organism-based", "conditions": "Human immunodeficiency virus 1, Alex", "method_in_brief": "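Alex cells preinfected with HIV for 3 h at 37 °C; compounds added in 3- or 5-fold dilutions (four for screening, eight for confirmation). Incubated 8 days at 37 °C in CO2, medium/sample changed on day 4. Reverse transcriptase measured on day 8. Uninfected cells exposed to the same dilutions for cytotoxicity. IC50 recorded.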", "units": {"IC50": "µM"}, "values": [
      {"compound": "N#Cc1cn(CC(O)CO)c2nc(N)nc(O)c12", "note": "(centres undefined)", "IC50": "> 200"},
      {"compound": "CSc1c(C#N)c2c(N)ncnc2n1COCCO", "IC50": "> 200"},
      {"compound": "CSc1c(C(N)=O)c2c(O)nc(N)nc2n1COC(CO)CO", "IC50": "> 200"},
      {"compound": "NC(=O)c1cn(COCCO)c2nc(N)nc(O)c12", "IC50": "> 200"},
      {"compound": "N#Cc1cn(COCCO)c2nc(N)nc(O)c12", "IC50": "> 200"},
      {"compound": "CSc1c(C(N)=O)c2c(N)ncnc2n1CC(O)CO", "note": "(centres undefined)", "IC50": "> 200"},
      {"compound": "NC(=O)c1cn(CC(O)CO)c2nc(N)nc(O)c12", "note": "(centres undefined)", "IC50": "> 200"},
      {"compound": "CSc1c(C#N)c2c(O)nc(N)nc2n1COC(CO)CO", "IC50": "> 200"},
      {"compound": "CSc1c(C#N)c2c(O)nc(N)nc2n1CC(O)CCO", "note": "(centres undefined)", "IC50": "> 200"},
      {"compound": "N#Cc1cn(CC(O)CCO)c2ncnc(N)c12", "note": "(centres undefined)", "IC50": "> 200"},
      {"compound": "CSc1c(C#N)c2c(O)nc(N)nc2n1CC(O)CO", "note": "(centres undefined)", "IC50": "> 200"},
      {"compound": "CSc1c(C#N)c2c(O)nc(N)nc2n1COCCO", "IC50": "> 200"},
      {"compound": "N#Cc1cn(COCCO)c2ncnc(N)c12", "IC50": 46},
      {"compound": "NC(=O)c1cn(COCCO)c2ncnc(N)c12", "IC50": "> 200"},
      {"compound": "CSc1c(C(N)=O)c2c(N)ncnc2n1COCCO", "IC50": "> 200"},
      {"compound": "NC(=O)c1cn(COC(CO)CO)c2ncnc(N)c12", "IC50": "> 200"},
      {"compound": "CSc1c(C(N)=O)c2c(N)ncnc2n1CC(O)CCO", "note": "(centres undefined)", "IC50": "> 200"},
      {"compound": "CSc1c(C#N)c2c(N)ncnc2n1CC(O)CO", "note": "(centres undefined)", "IC50": "> 200"},
      {"compound": "NC(=O)c1cn(COC(CO)CO)c2nc(N)nc(O)c12", "IC50": "> 200"},
      {"compound": "N#Cc1cn(COC(CO)CO)c2nc(N)nc(O)c12", "IC50": 3},
      {"compound": "N#Cc1cn(CC(O)CO)c2ncnc(N)c12", "note": "(centres undefined)", "IC50": 197},
      {"compound": "N#Cc1cn(CC(O)CCO)c2nc(N)nc(O)c12", "note": "(centres undefined)", "IC50": "> 200"},
      {"compound": "CSc1c(C(N)=O)c2c(N)ncnc2n1COC(CO)CO", "IC50": "> 200"},
      {"compound": "CSc1c(C(N)=O)c2c(O)nc(N)nc2n1CC(O)CO", "note": "(centres undefined)", "IC50": "> 200"},
      {"compound": "NC(=O)c1cn(CC(O)CO)c2ncnc(N)c12", "note": "(centres undefined)", "IC50": "> 200"},
      {"compound": "NC(=O)c1cn(CC(O)CCO)c2ncnc(N)c12", "note": "(centres undefined)", "IC50": "> 200"},
      {"compound": "CSc1c(C(N)=O)c2c(O)nc(N)nc2n1CC(O)CCO", "note": "(centres undefined)", "IC50": "> 200"},
      {"compound": "CSc1c(C#N)c2c(N)ncnc2n1COC(CO)CO", "IC50": 20},
      {"compound": "NC(=O)c1cn(CC(O)CCO)c2nc(N)nc(O)c12", "note": "(centres undefined)", "IC50": "> 200"},
      {"compound": "CSc1c(C#N)c2c(N)ncnc2n1CC(O)CCO", "note": "(centres undefined)", "IC50": 100},
      {"compound": "Cc1cn([C@H]2C[C@H](N=[N+]=[N-])[C@@H](CO)O2)c(=O)[nH]c1=O", "note": "[ZIDOVUDINE]", "IC50": 0.01}
    ]},
    {"test_system": "Human alphaherpesvirus 2", "experiment": "Inhibitory activity against herpes simplex virus", "assay_type": "functional, organism-based", "conditions": "not given", "method_in_brief": "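One-day-old confluent HEp-2 monolayers preinfected 1.5 h at 37 °C with HSV-2 (G and Lovelace strains); 3-fold dilutions over seven points, 72 h at 37 °C. Virus presence and toxicity scored visually by CPE. Uninfected cells with compound served as cytotoxicity control; virus inoculum checked by back-titration. IC50 recorded.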", "units": {"IC50": "µM"}, "values": [
      {"compound": "Nc1nc2c(ncn2COC(CO)CO)c(=O)[nH]1", "note": "[GANCICLOVIR]", "IC50": 32}
    ]},
    {"test_system": "not listed separately", "experiment": "Therapeutic ratio at 400 uM toxicity to Alex cells.", "assay_type": "cell-based", "conditions": "human", "values": [
      {"compound": "N#Cc1cn(COC(CO)CO)c2nc(N)nc(O)c12", "selectivity ratio": 133},
      {"compound": "CSc1c(C#N)c2c(N)ncnc2n1COC(CO)CO", "selectivity ratio at 400 µM": 40}
    ]}
  ]
}
